Data set [1] concerns HeLa. Nature of the data set: Cytotoxic activity in human HeLa cells by sulforhodamine B assay. Format: functional. In short, it runs like this:
(§1)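 Cell lines grown in D-MEM with 10% (v/v) FBS, 100 U/mL penicillin G and 100 μg/mL streptomycin at 37 °C, 5% CO2, 95% humidity. Cytotoxicity was measured by the Skehan method. CC50 was taken as the concentration that reduces cell growth by 50%. Docetaxel served as positive control, and each test was run in triplicate.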

The subject of data set [2] is SiHa. In words: Cytotoxic activity in human SiHa cells by sulforhodamine B assay. Format: functional. In outline:
as §1
(Sulforhodamine B stains cellular protein and so reports cell mass.)

Data set [3] relates to MCF7. Nature of the data set: Cytotoxic activity in human MCF7 cells by sulforhodamine B assay. It counts as functional. In outline: as §1
Data set [4] concerns MDA-MB-231. In words: Cytotoxic activity in human MDA-MB-231 cells by sulforhodamine B assay. Format: functional. In outline:
as §1

The subject of data set [5] is DU-145. In words: Cytotoxic activity in human DU145 cells by sulforhodamine B assay. Format: functional. In outline:
as §1

Data set [6] concerns KB. In words: Cytotoxic activity in human KB cells by sulforhodamine B assay. Format: functional. In short, it runs like this:
as §1

Data set [7] concerns HEp-2. In words: Cytotoxic activity in human Hep2 cells by sulforhodamine B assay. Format: functional. In short, it runs like this:
as §1

Data set [8] can be described thus: Cytotoxic activity in African green monkey Vero cells by sulforhodamine B assay. It counts as cell-based. The settings on record: chlorocebus sabaeus. In short, it runs like this: (§2)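 Cells grown in D-MEM with 10% (v/v) FBS, 100 U/mL penicillin G and 100 μg/mL streptomycin, at 37 °C under 5% CO2 and 95% humidity. Cytotoxic and antiproliferative effects were measured by the sulforhodamine B method of Skehan et al. CC50 (cytotoxic) or IC50 (antiproliferative) is the concentration giving 50% growth reduction. Docetaxel was the positive control. Triplicate tests.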

Data set [9] in a line: Cytotoxic activity in HEK293 cells by sulforhodamine B assay. It counts as cell-based. Conditions: human. In outline:
as §2

The test system of data set [10] is HeLa. Nature of the data set: Antiproliferative activity in human HeLa cells by sulforhodamine B assay. It counts as functional, cell-based. In short, it runs like this: as §2
The test system of data set [11] is SiHa. In words: Antiproliferative activity in human SiHa cells by sulforhodamine B assay. Format: functional, cell-based. In short, it runs like this:
as §2

Data set [12] concerns MCF7. Nature of the data set: Antiproliferative activity in human MCF7 cells by sulforhodamine B assay. It counts as functional, cell-based. In short, it runs like this:
as §2

In data set [13] the test system is MDA-MB-231. In words: Antiproliferative activity in human MDA-MB-231 cells by sulforhodamine B assay. Format: functional, cell-based. In outline: as §2
Data set [14] deals with DU-145. Nature of the data set: Antiproliferative activity in human DU145 cells by sulforhodamine B assay. It counts as functional, cell-based. In short, it runs like this:
as §2

Data set [15] has as its system KB. Nature of the data set: Antiproliferative activity in human KB cells by sulforhodamine B assay. It counts as functional, cell-based. In outline:
as §2

Data set [16] concerns HEp-2. Nature of the data set: Antiproliferative activity in human Hep2 cells by sulforhodamine B assay. It counts as functional, cell-based. In short, it runs like this: as §2
Another data set has as its system Vero. Nature of the data set: Antiproliferative activity in African green monkey Vero cells by sulforhodamine B assay. Format: cell-based. The settings on record: Chlorocebus sabaeus. In outline:
as §2

For the next data set, the system named is HEK293. In words: Antiproliferative activity in HEK293 cells by sulforhodamine B assay. Conditions: Homo sapiens. Format: cell-based. In short, it runs like this: as §2
The nature of data set [17]: Selectivity index, ratio of cytotoxic CC50 for African green monkey Vero cells to cytotoxic CC50 for human MCF7 cells. The settings on record: Vero cells versus MCF7 cells, read-out: Selectivity Index. Format: toxicity. In short, it runs like this: (§3)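 Selectivity index for harmfulness to normal cells: the normal-cell (Vero or HEK293) CC50 or IC50 over the cancer-cell value from the same assay type. Each value is from sulforhodamine B growth-reduction tests done in triplicate in D-MEM/10% FBS at 37 °C, 5% CO2.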

A short description of data set [18]: Selectivity index, ratio of cytotoxic CC50 for African green monkey Vero cells to cytotoxic CC50 for human KB cells. Format: toxicity. The settings on record: Vero cells versus KB cells, read-out: Selectivity Index. In outline:
as §3

Data set [19] can be described thus: Selectivity index, ratio of cytotoxic CC50 for African green monkey Vero cells to cytotoxic CC50 for human Hep2 cells. It counts as toxicity. The settings on record: Vero cells versus Hep2 cells, read-out: Selectivity Index.
Data set [20] in a line: Selectivity index, ratio of antiproliferative IC50 for African green monkey Vero cells to antiproliferative IC50 for human SiHa cells. It counts as toxicity. The settings on record: Vero cells versus SiHa cells, read-out: Ratio IC50. In outline:
as §3

The nature of data set [21]: Selectivity index, ratio of antiproliferative IC50 for African green monkey Vero cells to antiproliferative IC50 for human KB cells. It counts as toxicity. The settings on record: Vero cells versus KB cells, read-out: Ratio IC50. In short, it runs like this: as §3

Bounds are passed on as bounds.

For orientation: CC50 means the concentration giving 50% cytotoxicity. In general, IC50 refers to the concentration that gives 50% inhibition.

As for `C=C(C=O)[C@@H]1CC[C@]2(C(=O)O)CC[C@]3(C)[C@H](CC[C@@H]4[C@@]5(C)CC[C@@H](O)[C@](C)(CO)[C@@H]5CC[C@]43C)[C@@H]12`, the half-maximal cytotoxic concentration (CC50) is 182 µM in the data set with HeLa [1]; 92.2 µM with SiHa [2]; greater than 500 µM in the data set with MCF7 [3]; 106 µM with MDA-MB-231 [4]; 52.6 µM with DU-145 [5]; greater than 500 µM in the data set with KB [6]. For the same molecule, the CC50 (with HEp-2 [7]; in data set [8]; in data set [9]) was greater than 500 µM each time. Besides, the IC50 was 106 µM in the data set on HeLa [10]; 127 µM with SiHa [11]; greater than 500 µM with MCF7 [12]; 123 µM in the data set on MDA-MB-231 [13]; 89.7 µM with DU-145 [14]; greater than 500 µM in the data set on KB [15]. Further, the 50% inhibitory concentration (IC50) in the data set with HEp-2 [16], in the data set on Vero and in the data set with HEK293 was greater than 500 µM each time.

For the molecule `C=C(C)[C@@H]1CC[C@]2(C(=O)O)CC[C@]3(C)[C@H](CC[C@@H]4[C@@]5(C)CC[C@H]6OC(C)(C)OC[C@]6(C)[C@@H]5CC[C@]43C)[C@@H]12`, the half-maximal cytotoxic concentration (CC50) is greater than 500 µM in the data set on HeLa [1]; greater than 500 µM in the data set on SiHa [2]; 84.6 µM in the data set with MCF7 [3]; greater than 500 µM in the data set with MDA-MB-231 [4]; greater than 500 µM in the data set on DU-145 [5]; 10.2 µM with KB [6]. Also, the CC50 was 32.4 µM in the data set on HEp-2 [7], greater than 500 µM in [8] and 420 µM in [9]. The selectivity ratio in data set [17] was determined as 5; in [18] it was 41; in data set [19], 13; in data set [20], 11.3; in data set [21], 39.9. Moreover, the half-maximal inhibitory concentration (IC50) in the data set on HeLa [10] is greater than 500 µM; with SiHa [11] it was 58.2 µM; in the data set with MCF7 [12] it was greater than 500 µM; in the data set with MDA-MB-231 [13], greater than 500 µM; in the data set on DU-145 [14] it was greater than 500 µM; in the data set on KB [15], 16.4 µM. Besides, the 50% inhibitory concentration (IC50) is greater than 500 µM in the data set on HEp-2 [16], greater than 500 µM with Vero and 656 µM in the data set on HEK293.

Turning to `C=C(C)[C@@H]1CC[C@]2(CO)CC[C@]3(C)[C@H](CC[C@@H]4[C@@]5(C)CC[C@H](O)C(C)(C)[C@@H]5CC[C@]43C)[C@@H]12` [BETULIN], the CC50 in the data set on HeLa [1] was greater than 500 µM; with SiHa [2] it was greater than 500 µM; in the data set on MCF7 [3], greater than 500 µM; in the data set on MDA-MB-231 [4] it was greater than 500 µM; in the data set with DU-145 [5], 162 µM; with KB [6] it was greater than 500 µM. The CC50 (with HEp-2 [7]; in [8]; in [9]) was greater than 500 µM in each case. The IC50 with HeLa [10] is greater than 500 µM; in the data set with SiHa [11], greater than 500 µM; in the data set with MCF7 [12], greater than 500 µM; in the data set on MDA-MB-231 [13] it was greater than 500 µM; with DU-145 [14], 137 µM; in the data set with KB [15] it was greater than 500 µM. The 50% inhibitory concentration (IC50) in the data set on HEp-2 [16], in the data set with Vero and in the data set with HEK293 was greater than 500 µM in each case.

Take `C=C(C)[C@@H]1CC[C@]2(CO)CC[C@]3(C)[C@H](CC[C@@H]4[C@@]5(C)CCC(=O)C(C)(C)[C@@H]5CC[C@]43C)[C@@H]12` [BETULONE]: the CC50 is 136 µM in the data set with HeLa [1]; 197 µM in the data set with SiHa [2]; greater than 500 µM in the data set on MCF7 [3]; 136 µM with MDA-MB-231 [4]; 102 µM in the data set with DU-145 [5]; greater than 500 µM in the data set with KB [6]. Further, the 50% cytotoxic concentration (CC50) (in the data set with HEp-2 [7]; in data set [8]; in data set [9]) was greater than 500 µM throughout. The half-inhibitory concentration (IC50) with HeLa [10], in the data set on SiHa [11], in the data set on MCF7 [12], in the data set on MDA-MB-231 [13], with DU-145 [14] and with KB [15] was greater than 500 µM each time. Moreover, the IC50 in the data set on HEp-2 [16], with Vero and in the data set with HEK293 was greater than 500 µM each time.

The values are drawn from ChEMBL document CHEMBL4130545, “Lupane-Type Triterpenes of Phoradendron vernicosum” (J Nat Prod, 2017).
